Source: ChEMBL document CHEMBL5058577, “EUbOPEN Chemogenomics Library 2 (Multiplex)” (2022)

System: Fibroblast
Experiment: Multiplex assay against human fibroblast
Format: toxicity, cell-based
Outline: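 Four dyes were applied at seeding to live cells: Hoechst33342, BioTracker Green Microtubule Cytoskeleton Dye, MitoTracker Red and Annexin V Alexa Fluor 680. Imaging after compound addition used a CQ1 microscope at 37°C and 5% CO2. CellPathfinder machine-learning gating then sorted cells into Hoechst high-intensity objects or normal cells, normal cells into healthy, pyknosed or fragmented nuclei, and pyknosed cells into mitotic or apoptotic, with tubulin, mitochondrial-mass and membrane-permeability phenotypes given as per cents of healthy-nucleus cells.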

[1] = 12 h, 1 µM, compound concentration 1 uM, replicate 1
[2] = 12 h, 1 µM, compound concentration 1 uM, replicate 2
[3] = 12 h, 10 µM, compound concentration 10 uM, replicate 1
[4] = 12 h, 10 µM, compound concentration 10 uM, replicate 2
[5] = 24 h, 1 µM, compound concentration 1 uM, replicate 1
[6] = 24 h, 1 µM, compound concentration 1 uM, replicate 2
[7] = 24 h, 10 µM, compound concentration 10 uM, replicate 1
[8] = 24 h, 10 µM, compound concentration 10 uM, replicate 2
[9] = 48 h, 1 µM, compound concentration 1 uM, replicate 1
[10] = 48 h, 1 µM, compound concentration 1 uM, replicate 2
[11] = 48 h, 10 µM, compound concentration 10 uM, replicate 1
[12] = 48 h, 10 µM, compound concentration 10 uM, replicate 2

For `CN1C[C@H](C(=O)N[C@]2(C)O[C@@]3(O)[C@@H]4CCCN4C(=O)[C@H](Cc4ccccc4)N3C2=O)C[C@@H]2c3cccc4[nH]cc(c34)C[C@H]21.CS(=O)(=O)O` [DIHYDROERGOTAMINE MESYLATE], the “Population Apoptotic (%)” value [1] was 25%, the “Population Fragmented Nuclei (%)” value [1] was 13% and the “Population Healthy Nuclei (%)” value [1] was 70%. The “Population Hoechst High Intensity Objects (%)” value [1] was 1%, the “Population Membrane Permeable-Phenotype (%)” value [1] was 1% and the “Population Mitochondria Different-Phenotype (%)” value [1] was 1%. The “Population Mitotic Cells (%)” value [1] was 75%, the “Population Normal (%)” value [1] was 98% and the “Population Pyknosed Nuclei (%)” value [1] was 16%. The “Population Tubulin-Different-Phenotype (%)” value [1] was 23%, the “Total Cell Count” value [1] was 127 and the “Population Apoptotic (%)” value [2] was 47%. The “Population Fragmented Nuclei (%)” value [2] was 32%, the “Population Healthy Nuclei (%)” value [2] was 51% and the “Population Hoechst High Intensity Objects (%)” value [2] was 7%. The “Population Membrane Permeable-Phenotype (%)” value [2] was 6%, the “Population Mitochondria Different-Phenotype (%)” value [2] was 5% and the “Population Mitotic Cells (%)” value [2] was 52%. For the same compound, the “Population Normal (%)” value [2] was 92%, the “Population Tubulin-Different-Phenotype (%)” value [2] was 31% and the “Total Cell Count” value [2] was 155. The “Population Apoptotic (%)” value [3] was 57%, the “Population Fragmented Nuclei (%)” value [3] was 27% and the “Population Healthy Nuclei (%)” value [3] was 65%. The “Population Hoechst High Intensity Objects (%)” value [3] was 0%, the “Population Membrane Permeable-Phenotype (%)” value [3] was 0% and the “Population Mitochondria Different-Phenotype (%)” value [3] was 5%. For the same compound, the “Population Mitotic Cells (%)” value [3] was 42%, the “Population Normal (%)” value [3] was 100% and the “Population Pyknosed Nuclei (%)” value [3] was 7%. For the same compound, the “Population Tubulin-Different-Phenotype (%)” value [3] was 8%, the “Total Cell Count” value [3] was 92 and the “Population Apoptotic (%)” value [4] was 31%. For the same compound, the “Population Fragmented Nuclei (%)” value [4] was 33%, the “Population Healthy Nuclei (%)” value [4] was 45% and the “Population Hoechst High Intensity Objects (%)” value [4] was 8%. The “Population Membrane Permeable-Phenotype (%)” value [4] was 2%, the “Population Mitochondria Different-Phenotype (%)” value [4] was 0% and the “Population Mitotic Cells (%)” value [4] was 68%. The “Population Normal (%)” value [4] was 91%, the “Population Pyknosed Nuclei (%)” value [4] was 21% and the “Population Tubulin-Different-Phenotype (%)” value [4] was 42%. For the same compound, the “Total Cell Count” value [4] was 114, the “Population Apoptotic (%)” value [5] was 38% and the “Population Fragmented Nuclei (%)” value [5] was 14%. The “Population Healthy Nuclei (%)” value [5] was 75%, the “Population Hoechst High Intensity Objects (%)” value [5] was 1% and the “Population Membrane Permeable-Phenotype (%)” value [5] was 0%. The “Population Mitochondria Different-Phenotype (%)” value [5] was 0%, the “Population Mitotic Cells (%)” value [5] was 61% and the “Population Normal (%)” value [5] was 98%. The “Population Pyknosed Nuclei (%)” value [5] was 10%, the “Population Tubulin-Different-Phenotype (%)” value [5] was 18% and the “Total Cell Count” value [5] was 130. For the same compound, the “Population Apoptotic (%)” value [6] was 47%, the “Population Fragmented Nuclei (%)” value [6] was 30% and the “Population Healthy Nuclei (%)” value [6] was 56%. For the same compound, the “Population Hoechst High Intensity Objects (%)” value [6] was 4%, the “Population Membrane Permeable-Phenotype (%)” value [6] was 7% and the “Population Mitochondria Different-Phenotype (%)” value [6] was 3%. The “Population Mitotic Cells (%)” value [6] was 52%, the “Population Normal (%)” value [6] was 95% and the “Population Pyknosed Nuclei (%)” value [6] was 13%. For the same compound, the “Population Tubulin-Different-Phenotype (%)” value [6] was 50%, the “Total Cell Count” value [6] was 149 and the “Population Apoptotic (%)” value [7] was 55%. The “Population Fragmented Nuclei (%)” value [7] was 17%, the “Population Healthy Nuclei (%)” value [7] was 72% and the “Population Hoechst High Intensity Objects (%)” value [7] was 1%. The “Population Membrane Permeable-Phenotype (%)” value [7] was 0%, the “Population Mitochondria Different-Phenotype (%)” value [7] was 1% and the “Population Mitotic Cells (%)” value [7] was 44%. The “Population Normal (%)” value [7] was 98%, the “Population Pyknosed Nuclei (%)” value [7] was 10% and the “Population Tubulin-Different-Phenotype (%)” value [7] was 15%. For the same compound, the “Total Cell Count” value [7] was 89, the “Population Apoptotic (%)” value [8] was 31% and the “Population Fragmented Nuclei (%)” value [8] was 35%. For the same compound, the “Population Healthy Nuclei (%)” value [8] was 43%, the “Population Hoechst High Intensity Objects (%)” value [8] was 5% and the “Population Membrane Permeable-Phenotype (%)” value [8] was 6%. The “Population Mitochondria Different-Phenotype (%)” value [8] was 0%, the “Population Mitotic Cells (%)” value [8] was 68% and the “Population Normal (%)” value [8] was 94%. The “Population Pyknosed Nuclei (%)” value [8] was 20%, the “Population Tubulin-Different-Phenotype (%)” value [8] was 46% and the “Total Cell Count” value [8] was 113. For the same compound, the “Population Apoptotic (%)” value [9] was 57%, the “Population Fragmented Nuclei (%)” value [9] was 20% and the “Population Healthy Nuclei (%)” value [9] was 68%. The “Population Hoechst High Intensity Objects (%)” value [9] was 1%, the “Population Membrane Permeable-Phenotype (%)” value [9] was 0% and the “Population Mitochondria Different-Phenotype (%)” value [9] was 2%. The “Population Mitotic Cells (%)” value [9] was 42%, the “Population Normal (%)” value [9] was 98% and the “Population Pyknosed Nuclei (%)” value [9] was 10%. The “Population Tubulin-Different-Phenotype (%)” value [9] was 30%, the “Total Cell Count” value [9] was 134 and the “Population Apoptotic (%)” value [10] was 53%. For the same compound, the “Population Fragmented Nuclei (%)” value [10] was 38%, the “Population Healthy Nuclei (%)” value [10] was 50% and the “Population Hoechst High Intensity Objects (%)” value [10] was 5%. The “Population Membrane Permeable-Phenotype (%)” value [10] was 6%, the “Population Mitochondria Different-Phenotype (%)” value [10] was 6% and the “Population Mitotic Cells (%)” value [10] was 46%. The “Population Normal (%)” value [10] was 94%, the “Population Pyknosed Nuclei (%)” value [10] was 11% and the “Population Tubulin-Different-Phenotype (%)” value [10] was 48%. For the same compound, the “Total Cell Count” value [10] was 139, the “Population Apoptotic (%)” value [11] was 63% and the “Population Fragmented Nuclei (%)” value [11] was 21%. The “Population Healthy Nuclei (%)” value [11] was 65%, the “Population Hoechst High Intensity Objects (%)” value [11] was 3% and the “Population Membrane Permeable-Phenotype (%)” value [11] was 1%. The “Population Mitochondria Different-Phenotype (%)” value [11] was 3%, the “Population Mitotic Cells (%)” value [11] was 36% and the “Population Normal (%)” value [11] was 96%. For the same compound, the “Population Pyknosed Nuclei (%)” value [11] was 12%, the “Population Tubulin-Different-Phenotype (%)” value [11] was 20% and the “Total Cell Count” value [11] was 91. For the same compound, the “Population Apoptotic (%)” value [12] was 76%, the “Population Fragmented Nuclei (%)” value [12] was 44% and the “Population Healthy Nuclei (%)” value [12] was 44%. The “Population Membrane Permeable-Phenotype (%)” value [12] was 11%, the “Population Mitochondria Different-Phenotype (%)” value [12] was 5% and the “Population Mitotic Cells (%)” value [12] was 23%. For the same compound, the “Population Pyknosed Nuclei (%)” value [12] was 10%, the “Population Tubulin-Different-Phenotype (%)” value [12] was 55% and the “Total Cell Count” value [12] was 126.
